CHRM4 PAM: positive allosteric modulators of human muscarinic M4 receptor; P08173; CHO-K1 hM4/Gqi5, Fluo-8 calcium fluorescence, ACh EC20; 0% = ACh EC20, 100% = maximal ACh; activation, % at 3 µM; actives 0.4% (n = 360,000);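 active = activation above its plate's cutoff, the mean activation of sample wells plus 3 SD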
CHRM5 agonist: agonists of human muscarinic M5 receptor (CHRM5); P08912; CHO-K1 hM5 cells, Fluo-8 calcium fluorescence; 0% DMSO wells, 100% maximal acetylcholine response; activation, % at 3 µM; actives 0.19% (n = 360,000); AID 624037;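 active = activation above the run's mean over test compounds plus 3 SD, cut at about 23% in these data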;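 note: signal is peak over basal fluorescence ratio across the kinetic read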
Target sequence (P08912 whole entry, looked up): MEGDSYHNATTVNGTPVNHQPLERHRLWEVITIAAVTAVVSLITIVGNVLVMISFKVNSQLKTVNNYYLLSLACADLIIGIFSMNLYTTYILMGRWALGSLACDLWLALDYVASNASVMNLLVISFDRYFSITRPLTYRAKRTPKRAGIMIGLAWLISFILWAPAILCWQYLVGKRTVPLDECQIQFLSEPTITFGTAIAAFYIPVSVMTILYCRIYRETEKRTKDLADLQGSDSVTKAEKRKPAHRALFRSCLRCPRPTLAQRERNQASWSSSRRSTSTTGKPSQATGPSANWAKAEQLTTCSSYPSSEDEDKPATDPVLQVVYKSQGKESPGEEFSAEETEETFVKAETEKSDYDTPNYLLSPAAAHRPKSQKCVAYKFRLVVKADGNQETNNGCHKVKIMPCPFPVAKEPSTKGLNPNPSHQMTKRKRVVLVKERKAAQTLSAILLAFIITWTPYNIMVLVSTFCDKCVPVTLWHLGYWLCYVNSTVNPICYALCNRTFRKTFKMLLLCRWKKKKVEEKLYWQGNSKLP
CHRM5 PAM: potentiates acetylcholine response at human M5 receptor | CHO-K1 hM5, Fluo-8 calcium, ACh EC20 PAM; 0% = ACh EC20, 100% = ACh EC100 | activation, % at 3 µM | actives 0.3% (n = 360,000) | AID 624038;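 active = activation above the run cutoff, the mean activation of all test compounds plus 3 SD, cut at about 18% in these data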
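Probe or stimulus: acetylcholine, EC20 level; Assay system: human M5 receptor in CHO-K1 cells; Schedule: compound preincubation 140 s before EC20 acetylcholine addition; Technique: intracellular calcium via Fluo-8 fluorescence; Dosing: single-point, 3 µM nominal; Read-out basis: percent activation from peak-over-basal fluorescence ratio, scaled EC20-to-EC100 acetylcholine; Repeats: one well per compound, no replicates.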
CHRM5 antagonist: blocks acetylcholine activation of human M5 receptor. CHO-hM5 cells, Fluo-8 calcium fluorescence, ACh EC80. inhibition, % at 3 µM. AID 624040. actives 0.59% (n = 360,000). P08912;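 active = inhibition above a per-plate cutoff, the mean of that plate's test compounds plus 3 SD, cut at about 27% in these data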;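 note: 0% = acetylcholine EC80 with DMSO and 100% = DMSO without agonist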
M4 ag: CHRM4 agonism in calcium assay. P08173. CHO-K1 hM4/Gqi5, Fluo-8 calcium fluorescence; vehicle 0%, full acetylcholine response 100%. activation, % at 3 µM. actives 0.14% (n = 360,000). AID 624127;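 active = activation above the run mean over all test wells plus 3 SD, cut at about 32% in these data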;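 note: peak over basal fluorescence ratio per well then scaled between controls; 0% = DMSO wells and 100% = acetylcholine at EC100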
M4 antag: blocks acetylcholine activation of human M4 receptor. P08173. CHO-hM4 cells, ACh EC80, Fluo-8 calcium fluorescence. inhibition, % at 3 µM. actives 0.73% (n = 360,000). AID 624125;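 active = inhibition above its plate's cutoff, the mean inhibition of sample wells plus 3 SD, cut at about 27% in these data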;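 note: 0% = acetylcholine EC80 with DMSO and 100% = DMSO without agonist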
* = called active by the depositor. Most compounds without a hit are left out; they make up all but 1.9% or so of the library.

SMILES	CHRM4 PAM	CHRM5 agonist	CHRM5 PAM	CHRM5 antagonist	M4 ag	M4 antag
O=C1NC(=Nc2cccnc2)S/C1=C/c1ccc(F)cc1	16*	1	6	2	2	-19
CC(C)CC1=NN2C(=N)/C(=C\c3coc4ccccc4c3=O)C(=O)N=C2S1	-23	158*	-25	48*	63*	9
CC1CCC2(CC1)NC(=O)N(CC(=O)NCc1ccc(Cl)cc1)C2=O (stereo unspecified)	8	-3	13	-6	0	-9
CCc1cc(=O)oc2cc(OCC(=O)N(CC)CC)c(Cl)cc12	5	0	-4	-5	1	-5
CC1CCCC(C)N1C(=O)COC(=O)c1cccs1 (stereo unspecified)	2	-2	7	10	1	0
CCc1nn(CC(=O)NC(C)CCc2ccccc2)c(=O)c2cc3cc(F)ccc3n12 (stereo unspecified)	-3	-4	-3	10	2	1
CCCC(C)C(=O)Nc1ccc(S(N)(=O)=O)cc1 (stereo unspecified)	23*	-3	8	-9	1	-7
CCC1CCCCN1S(=O)(=O)c1ccc(NC(=O)c2nc(S(C)(=O)=O)ncc2Cl)cc1 (stereo unspecified)	-12	-1	-6	21	11	59*
COc1cc2c(cc1NC(=O)C(C)Sc1ccc(NC(C)=O)cc1)oc1ccccc12 (stereo unspecified)	-14	6	-18	30*	15	18
CC1Oc2ccccc2N(CC(=O)N2CCCCC2)C1=O (stereo unspecified)	17*	-3	-2	4	2	-24
Cc1cccc(C(=O)NNC(=S)NC(=O)c2cccs2)c1	-18	66*	-36	7	129*	-5
COc1ccc(C(=O)NCC(=O)N2CCC(Cc3ccccc3)CC2)cc1OC	4	0	2	1	3	0
CC1(C)O[C@@H]2C[C@H]3[C@@H]4C[C@H](F)C5=CC(=O)C=C[C@]5(C)[C@@]4(F)[C@@H](O)C[C@]3(C)[C@]2(C(=O)CO)O1	5	2	2	6	1	-15
C=CCC1(CC=C)CC(Cc2cnccn2)N(C(=O)OC(C)(C)C)C1 (stereo unspecified)	2	0	-8	2	0	-24
CC(/C=N/NC(=O)c1nnn(-c2nonc2N)c1C(C)C)=C\c1ccco1	17*	0	7	-3	2	8
COc1ccc(NC(=O)C[C@H]2C(=O)N(c3ccc(OC)cc3)C[C@@H]2CSC)cc1	5	2	0	-5	4	4
COc1ccc(-c2cnc(C(O)c3ccc(C(C)(C)C)cc3)[nH]2)cc1 (stereo unspecified)	1	0	0	2	4	-10
CCc1nc2ccc(C(=O)Nc3cccc(NS(C)(=O)=O)c3)cn2c1N(C)CCCc1ccccc1	-13	-2	-8	3	7	54*
CCOC(=O)C1=C(C)N(CC(C)C)C(=O)C1	22*	2	1	6	2	-10
CC(C)CCN1C(=O)c2cccc3c(N)ccc(c23)C1=O	-18	313*	-32	70*	97*	47*
CCOC(=O)c1nn(-c2ccc(C)cc2)c(=O)cc1OCC(=O)Nc1ccc(OC)cc1	4	4	6	1	1	3
Cn1cnc([N+](=O)[O-])c1S(=O)(=O)Oc1cccc2ccccc12	0	-1	-2	13	4	16
CCc1cc(C(=O)NCC(C)(C)N2CCOCC2)sc1C	3	-4	6	-2	0	-3
COc1ccccc1C(O)c1ncc(-c2cccc3ccccc23)[nH]1 (stereo unspecified)	3	-1	-8	12	8	-19
COC(=O)c1cc(NC(=O)Cn2c(=O)cnc3ccccc32)cc(C(=O)OC)c1	3	-4	20*	-7	1	-9
SMILES	CHRM4 PAM	CHRM5 agonist	CHRM5 PAM	CHRM5 antagonist	M4 ag	M4 antag
COc1ccccc1NC(=O)Nc1nc(C(N)Cc2ccc(Cl)cc2)cs1 (stereo unspecified)	-4	2	3	9	51*	34*
CCCc1nn(-c2cc(Cl)ccc2OC)c2c1C(=O)CC(C)(C)C2	-2	-5	1	-1	-3	4
Cc1cccc(C)c1NC(=O)C(C1CC1)n1c(-c2ccc(=O)[nH]c2)nc2ccccc21 (stereo unspecified)	6	1	21*	-21	1	-7
CCCCCCCCCCn1ccc(=N)cc1	-14	-18	-18	14	1	38*
CCOc1ccc(/C=C2/SC(=S)N(C(C(=O)O)c3ccccc3)C2=O)cc1OCC (stereo unspecified)	4	-2	4	-5	0	0
CCCC/C(O)=C1\C(=O)CC(C)(C)CC1=Nc1ccc(OC)cc1	-17	-1	-1	-2	-3	30*
CCOC(=O)Nc1ccc2c(c1)N(C(=O)OC)c1ccccc1CC2	10	-3	0	1	0	-6
Cc1nc(-c2ccccc2)sc1C1(C)CC(c2ccc(OC(F)(F)F)cc2)=NO1 (stereo unspecified)	7	1	18*	-4	1	-23
O=C(Cc1ccc(-c2ccccc2)cc1)NCCN1CCOCC1	19*	-5	8	4	4	0
COc1cc(C(=O)OCC(=O)NCC2CCCCC2)ccc1OCC(C)C	1	0	-1	2	0	-9
O=C(CC[C@H]1O[C@@H](n2ccc(=O)[nH]c2=O)[C@H](O)[C@@H]1O)NCC1CCCO1 (stereo partly specified)	-1	0	2	5	1	3
Cc1ccc(C(c2sc3nc(C)nn3c2O)N2CCN(CCO)CC2)cc1 (stereo unspecified)	7	2	4	-2	0	4
c1cc2cc(CNc3nc(NCC4CC4)nc4ccsc34)ccc2o1	-6	3	-10	16	10	5
CC(=O)c1ccc(N2CCN(C(=O)c3ccc(C(=O)c4ccccc4)cc3)CC2)cc1	-2	0	-4	5	3	-6
Cc1ccsc1C(=O)NCC(C)(C)N1CCOCC1	5	-8	22*	-10	0	1
CC(C)[C@H](NC(=O)C1CCN(S(=O)(=O)c2ccccc2)CC1)C(=O)NCc1ccncc1	0	-3	11	-5	1	6
COc1cc(Cl)c(C)cc1NC(=O)CCCn1c(=O)oc2ccccc21	30*	-2	7	2	1	-12
CC(=O)Nc1cccc(C(=O)/C=C/c2ccc(N(C)C)cc2)c1	-22	74*	-21	34*	68*	39*
CCCCOc1cccc(C2C(C(=O)c3cccs3)=C(O)C(=O)N2Cc2cccnc2)c1 (stereo unspecified)	-3	-4	-4	1	0	-5
COC(=O)[C@@]1(C(C)C)N=C(c2cc(OC)c(OC)c(OC)c2)[C@]2(O1)C(=O)N(Cc1ccc(OC)cc1)c1ccc(Br)cc12	7	-3	-2	-6	0	-4
